# Assay results taken from ChEMBL document CHEMBL4477237, “Structure-Based Design of β5c Selective Inhibitors of Human Constitutive Proteasomes” (J Med Chem, 2016).
# The source made the active and inactive calls. No cut-off for these calls is given here.
# How the values were obtained:
# [1] = biological target: T1, Proteasome Macropain subunit MB1 (Homo sapiens) (UniProt P28074); test: Inhibition of catalytic activity of immunoproteasome 20s subunit beta5/constitutive 20s subunit beta5 in human AMO1 cells assessed as accumulation of ubiquitinated-GFP at 3 uM after 1 hr by FACS analysis; format: cell-based
# T1 sequence (whole entry): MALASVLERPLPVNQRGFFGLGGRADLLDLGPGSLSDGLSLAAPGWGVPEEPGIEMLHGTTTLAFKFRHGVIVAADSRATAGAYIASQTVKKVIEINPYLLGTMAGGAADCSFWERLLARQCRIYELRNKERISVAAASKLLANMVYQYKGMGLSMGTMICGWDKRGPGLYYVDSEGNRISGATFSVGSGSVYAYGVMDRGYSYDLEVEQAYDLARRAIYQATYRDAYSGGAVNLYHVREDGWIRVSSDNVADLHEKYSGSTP
# How it was run: (§1)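 AMO-1 myeloma clone stably expressing Ub-G76V-GFP (G418-selected). 5x10⁵ cells pulsed 1 h at 37 °C with inhibitor, washed with PBS, then chased 12 h in inhibitor-free medium (37 °C, 5% CO₂). GFP median fluorescence intensity read by flow cytometry in FITC channel.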
# [2] = biological target: Proteasome Macropain subunit (Homo sapiens) (UniProt P49721); test: Inhibition of catalytic activity of constitutive proteasome 20s subunit beta2 in human RPMI8226 cells incubated for 1 hr by BODIPY(FL)-LU-112 probe based competitive activity based protein profiling assay; format: cell-based
# How it was run: (§2)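 Live RPMI-8226 cells ((5-8)x10⁵ cells/mL; RPMI-1640, 10% FCS, GlutaMAX, pen/strep, 5% CO₂) exposed to inhibitor 1 h at 37 °C. Cells washed with PBS and lysed in digitonin/ATP buffer on ice 1 h. Lysates then labelled 1 h with the ABP cocktail and run on SDS-PAGE. In-gel fluorescence bands were normalized to mock and corrected for loading by Coomassie. IC50 from mean of three independent experiments.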
# [3] = biological target: T2, Proteasome component C5 (Homo sapiens) (UniProt P20618); test: Inhibition of catalytic activity of constitutive proteasome 20s subunit beta1 in human RPMI8226 cells incubated for 1 hr by Cy5-NC-001 probe based competitive activity based protein profiling assay; format: cell-based; how it was run: as §2
# T2 sequence (whole entry): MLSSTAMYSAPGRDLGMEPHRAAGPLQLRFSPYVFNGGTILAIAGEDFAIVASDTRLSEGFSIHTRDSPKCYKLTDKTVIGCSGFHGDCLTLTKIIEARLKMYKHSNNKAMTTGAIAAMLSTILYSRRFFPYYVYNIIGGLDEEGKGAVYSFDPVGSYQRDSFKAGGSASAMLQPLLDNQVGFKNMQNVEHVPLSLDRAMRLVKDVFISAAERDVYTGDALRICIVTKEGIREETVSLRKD
# [4] = biological target: T3, Proteasome Macropain subunit MB1 (Homo sapiens, UniProt P28074); test: (§3) Inhibition of catalytic activity of constitutive proteasome 20s subunit beta5 in human Raji cells incubated for 1 hr by BODIPY(TMR)-NC-005-VS probe based competitive activity based protein profiling assay; format: cell-based
# T3 sequence (P28074 whole entry): T1 sequence (whole entry)
# [5] = biological target: Proteasome subunit beta type-8 (β5i, LMP7) (Homo sapiens) (UniProt P28062); test: Inhibition of catalytic activity of immunoproteasome 20s subunit beta5 in human RPMI8226 cells incubated for 1 hr by BODIPY(TMR)-NC-005-VS probe based competitive activity based protein profiling assay
# [6] = biological target: Proteasome subunit beta type-9 (β1i, LMP2) (Homo sapiens) (UniProt P28065); test: Inhibition of catalytic activity of immunoproteasome 20s subunit beta1 in human RPMI8226 cells incubated for 1 hr by Cy5-NC-001 probe based competitive activity based protein profiling assay
# [7] = biological target: T1, Proteasome Macropain subunit MB1 (Homo sapiens); test: (§4) Inhibition of catalytic activity of constitutive proteasome 20s subunit beta5 in human RPMI8226 cells incubated for 1 hr by BODIPY(TMR)-NC-005-VS probe based competitive activity based protein profiling assay; format: cell-based; how it was run: as §2
# Homo sapiens = organism: Homo sapiens; test: Selectivity ratio of IC50 for immunoproteasome 20s subunit beta5 in human Raji cells to IC50 for constitutive proteasome 20s subunit beta5 in human Raji cells; format: cell-based
# How it was run: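 Initial screen in Raji cell extracts. Inhibitor at 0.01, 0.1, 1.0 and 10.0 µM final for 1 h at 37 °C, then ABP cocktail 1 h. In-gel fluorescence of β5c/β5i bands normalized to mock-treated extract, giving residual activity. Run once. IC50s from this screen feed the β5i/β5c ratio.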
# [8] = biological target: T1, Proteasome Macropain subunit MB1 (Homo sapiens); test: Inhibition of catalytic activity of immunoproteasome 20s subunit beta5/constitutive 20s subunit beta5 in human AMO1 cells assessed as accumulation of ubiquitinated-GFP at 100 uM after 1 hr by FACS analysis; format: cell-based; how it was run: as §1
# [9] = biological target: T3, Proteasome Macropain subunit MB1; test: as §4; format: cell-based; how it was run: as §2
# [10] = biological target: Proteasome subunit beta type-8 (β5i, LMP7) (Homo sapiens) (UniProt P28062); test: Inhibition of catalytic activity of immunoproteasome 20s subunit beta5 in human Raji cells incubated for 1 hr by BODIPY(TMR)-NC-005-VS probe based competitive activity based protein profiling assay
# [11] = biological target: Proteasome Macropain subunit (Homo sapiens) (UniProt P49721); test: Inhibition of catalytic activity of constitutive proteasome 20s subunit beta2 in human Raji cells incubated for 1 hr by BODIPY(FL)-LU-112 probe based competitive activity based protein profiling assay; format: cell-based
# [12] = biological target: T2, Proteasome component C5 (Homo sapiens); test: Inhibition of catalytic activity of constitutive proteasome 20s subunit beta1 in human Raji cells incubated for 1 hr by Cy5-NC-001 probe based competitive activity based protein profiling assay; format: cell-based
# [13] = biological target: T1, Proteasome Macropain subunit MB1 (Homo sapiens); test: as §3; format: cell-based
# [14] = biological target: Proteasome subunit beta type-9 (β1i, LMP2) (Homo sapiens) (UniProt P28065); test: Inhibition of catalytic activity of immunoproteasome 20s subunit beta1 in human Raji cells incubated for 1 hr by Cy5-NC-001 probe based competitive activity based protein profiling assay
smiles,measurement,setting,value
COc1ccc(C[C@H](NC(=O)Cc2ccc3ccccc3c2)C(=O)N[C@@H](Cc2ccccc2)C(=O)N[C@@H](CC(C)C)C(=O)[C@@]2(C)CO2)cc1,inhibition,[1],Active
C[C@H](NC(=O)[C@H](Cc1ccccc1)NC(=O)[C@H](C[C@H]1CC[C@H](C2CCCCC2)CC1)NC(=O)[C@H](Cc1ccccc1)N=[N+]=[N-])C(=O)[C@@]1(C)CO1,inhibition,[2],inactive
same,inhibition,[3],inactive
same,IC50,[4],4.9 nM
same,inhibition,[5],inactive
same,inhibition,[6],inactive
same,inhibition,[7],inactive
CC(C)C[C@H](NC(=O)CN1CCOCC1)C(=O)N[C@@H](C[C@H]1CC[C@H](C2CCCCC2)CC1)C(=O)N[C@@H](Cc1ccccc1)C(=O)N[C@@H](C)C(=O)[C@@]1(C)CO1,IC50,[4],28 nM
same,Ratio IC50,Homo sapiens,814
same,inhibition,[8],Active
same,IC50,[9],274 nM
COC1CCC(C[C@H](NC(=O)[C@H](Cc2ccccc2)N=[N+]=[N-])C(=O)N[C@@H](Cc2ccccc2)C(=O)N[C@@H](CC(C)C)C(=O)[C@@]2(C)CO2)CC1 (some centres not stated),pIC50(app),[10],7.67
same,pIC50(app),[11],7.18
same,pIC50(app),[12],< 4
same,pIC50(app),[13],8.68
same,IC50,[4],2.1 nM
same,pIC50(app),[14],6.05
